Bioassay records (PubChem BioAssay)
The list is not random: actives were taken first. Their share in the collection is about 2.9%.
MEKK2 mut-MEK5: MEK5 binding signal on mutant MEKK2 PB1, primary screen, biochemical, multiplex bead flow cytometry, Alexa488-MEK5; 290,000 compounds, 0.35% hits; Alexa488-MEK5 binding to MEKK2 mutant; percent response, % at 10 µM; in the data active means percent response above about 24%, passing the limit was not always enough
MEKK2wt PB1 HTS: modulators of MEK5 binding to wildtype MEKK2, primary screen, biochemical, multiplex bead flow cytometry, Alexa488-MEK5. binding response (% of control), % at 10 µM. 290,000 compounds, 1.1% hits. Alexa488-MEK5 binding to MEKK2 WT; actives lie on both sides. AID 1531, 2009. Mitogen-activated protein kinase kinase kinase 2 (Homo sapiens), Q9Y2U5; in the data active means binding response below about 67% or above about 130%
UBC13 polyUb: UBC13 polyubiquitin chain formation inhibitors, primary screen, biochemical, TR-FRET, uHTS | Ubiquitin-conjugating enzyme E2 N (Homo sapiens), P61088 | inhibition, % at 20 µM | 330,000 compounds, 0.47% hits; in the data active means inhibition above about 45%, passing the limit was not always enough
Target sequence (P61088 whole entry, looked up): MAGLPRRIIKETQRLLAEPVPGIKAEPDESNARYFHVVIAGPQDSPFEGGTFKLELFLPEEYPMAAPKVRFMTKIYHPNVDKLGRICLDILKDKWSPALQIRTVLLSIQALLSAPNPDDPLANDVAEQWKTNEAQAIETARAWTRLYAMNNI
Apaf1 inhib: inhibitors of human Apaf-1 apoptosome, primary screen, biochemical, DEVD-Rh110 fluorescence, uHTS. reconstituted apoptosome caspase-3 activity. inhibition, % at 20 µM. 330,000 compounds, 0.71% hits; active means inhibition of at least 40% at 20 µM;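 further: plate controls were DMSO wells for no effect and DEVD-CHO caspase inhibitor wells for full effect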
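Material: reconstituted apoptosome with Apaf-1, cytochrome c, caspase-9, procaspase-3, dATP / Buffer or medium: pH 7.5 Hepes buffer with CHAPS, BSA, DTT / Also added: cytochrome c with DEVD-Rh110 / Schedule: compound with Apaf-1, dATP, procaspase-3 30 min, then 50 min reaction, room temperature / Technique: rhodamine 110 fluorescence at Ex 480/Em 540 nm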
MEKK3 PB1 HTS: modulators of MEKK3-MEK5 PB1 binding, primary screen, biochemical, wildtype MEKK3, multiplex bead flow cytometry, Alexa488-MEK5 | Mitogen-activated protein kinase kinase kinase 3 (Homo sapiens), Q99759 | bead-based flow cytometry, Alexa488-MEK5 binding to MEKK3; actives lie on both sides; 0 = blocked by unlabeled MEK5, 100 = vehicle | binding response (% of control), % at 10 µM | 290,000 compounds, 1.4% hits | AID 1529, 2009;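 active means binding response more than 3 SD above or below the average of its plate-row segment, actives on both sides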;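 further: Alexa488 bead fluorescence after subtracting the streptavidin-only scavenger bead signal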
Target sequence (Q99759 whole entry, looked up): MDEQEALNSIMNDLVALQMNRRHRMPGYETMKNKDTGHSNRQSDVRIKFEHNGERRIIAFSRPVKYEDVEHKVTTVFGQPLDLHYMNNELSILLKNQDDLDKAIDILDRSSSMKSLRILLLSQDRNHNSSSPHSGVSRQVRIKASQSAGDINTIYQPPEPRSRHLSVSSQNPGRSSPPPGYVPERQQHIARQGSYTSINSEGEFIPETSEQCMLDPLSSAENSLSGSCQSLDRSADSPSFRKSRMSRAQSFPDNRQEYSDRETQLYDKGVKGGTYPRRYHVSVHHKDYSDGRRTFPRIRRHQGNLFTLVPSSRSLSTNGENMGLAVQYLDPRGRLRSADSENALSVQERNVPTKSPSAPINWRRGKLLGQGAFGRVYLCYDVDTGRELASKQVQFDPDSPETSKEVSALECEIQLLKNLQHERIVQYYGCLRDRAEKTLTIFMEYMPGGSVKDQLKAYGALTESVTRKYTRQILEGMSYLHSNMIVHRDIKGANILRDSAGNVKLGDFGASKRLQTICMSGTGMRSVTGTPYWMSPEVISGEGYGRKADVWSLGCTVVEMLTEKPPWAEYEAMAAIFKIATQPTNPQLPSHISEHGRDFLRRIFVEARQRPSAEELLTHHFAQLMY
MEKK2wt confirm: modulators of MEK5 binding to wildtype MEKK2, confirmation, biochemical, single concentration, multiplex bead flow cytometry; AID 1892, 2009; shares compounds with MEKK3 PB1 HTS; binding response (% of control), % at 10 µM; 5,900 compounds, 2.4% hits; Alexa488-MEK5 binding to MEKK2 WT; actives lie on both sides; in the data active means binding response below about 16% or above about 210%; inactive means in between
MEKK2mut confirm: mutant MEKK2 PB1-MEK5 binding signal retest – biochemical, single concentration, multiplex bead flow cytometry, confirmation; percent response, % at 10 µM; 5,900 compounds, 2% hits; Alexa488-MEK5 binding to MEKK2 mutant; shares compounds with MEKK3 PB1 HTS; in the data active means percent response mostly above about 71%, no sharp cut-off; inactive means mostly below about 38%;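 further: higher means compound restores mutant binding toward wildtype level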
MEKK3-MEK5 inh: MEKK3 wild-type PB1 binding to MEK5, inhibitors, confirmation, biochemical, bead multiplex flow cytometry, single concentration, wildtype; shares compounds with MEKK3 PB1 HTS; Alexa488-MEK5 binding to MEKK3; active compounds read low; binding response (% of control), % at 10 µM; 5,900 compounds, 1.8% hits; AID 1894, 2009;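 active means binding response below 72% of control, or above a set upper limit, though filed actives all read lower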;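 further: 100% = DMSO only wells and 0% = binding blocked by excess unlabeled MEK5; lower values mean stronger disruption of MEK5 binding to MEKK3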
* hit, by the source's call; [ ] = remark or other dose.

How did O=S(=O)(NC1CCCCC1Nc1ccccc1)c1ccccc1 (stereo not given) do in these assays?
MEKK2 mut-MEK5: 0.0; MEKK2wt PB1 HTS: 104.0; UBC13 polyUb: -0.6; Apaf1 inhib: 2.0; MEKK3 PB1 HTS: 128.0*; MEKK2wt confirm: 80.0; MEKK2mut confirm: -18.0; MEKK3-MEK5 inh: 71.0*

Results for COc1ccc(NCc2n[nH]c(=O)c3ccccc23)cc1 ?
MEKK2 mut-MEK5: -2.0; MEKK2wt PB1 HTS: 97.0; UBC13 polyUb: -17.2; Apaf1 inhib: 14.8; MEKK3 PB1 HTS: 97.0

What do the screens show for `CC1=NNC(=O)C1C(c1ccccc1)C1C(=O)NN=C1C` (stereo not given)?
MEKK2 mut-MEK5: 1.0; MEKK2wt PB1 HTS: 113.0; UBC13 polyUb: -25.1; Apaf1 inhib: -5.6; MEKK3 PB1 HTS: 129.0*; MEKK2wt confirm: 97.0; MEKK2mut confirm: -6.0; MEKK3-MEK5 inh: 101.0

What do the screens show for `CCOc1ccc(C2CC(c3ccc(F)cc3)n3ncnc3N2)cc1` (stereo not given)?
MEKK2 mut-MEK5: -5.0; MEKK2wt PB1 HTS: 96.0; UBC13 polyUb: 6.1; Apaf1 inhib: -0.4; MEKK3 PB1 HTS: 102.0

What do the screens show for `O=c1nc(Nc2ccc([N+](=O)[O-])cc2)[nH]c(=O)[nH]1`?
MEKK2 mut-MEK5: 7.0; MEKK2wt PB1 HTS: 107.0; UBC13 polyUb: 3.7; Apaf1 inhib: -0.4; MEKK3 PB1 HTS: 106.0

What do the screens show for `COCCCNC(=O)Cn1c(=O)n(CCCCCC(=O)Nc2ccccc2)c(=O)c2sccc21`?
MEKK2 mut-MEK5: -3.0; MEKK2wt PB1 HTS: 94.0; UBC13 polyUb: -3.8; Apaf1 inhib: -10.4; MEKK3 PB1 HTS: 100.0

Results for CSc1cccc(NC(=S)N(CCCN2CCCC2)Cc2cccn2Cc2ccc(Cl)cc2)c1 ?
MEKK2 mut-MEK5: 94.0*; MEKK2wt PB1 HTS: 270.0*; UBC13 polyUb: 28.9; Apaf1 inhib: 21.7; MEKK3 PB1 HTS: 113.0; MEKK2wt confirm: 245.0*; MEKK2mut confirm: 77.0*; MEKK3-MEK5 inh: 111.0

What do the screens show for `Cc1nc(C)c(C(=O)NCc2ccc(Cl)cc2)o1`?
MEKK2 mut-MEK5: -6.0; MEKK2wt PB1 HTS: 81.0; UBC13 polyUb: -2.8; Apaf1 inhib: -8.9; MEKK3 PB1 HTS: 76.0*[inhibitor]; MEKK2wt confirm: 99.0; MEKK2mut confirm: -2.0; MEKK3-MEK5 inh: 104.0

What do the screens show for `O=C(NC1CCS(=O)(=O)C1)/C(=C\c1ccccc1)NC(=O)c1ccccc1` (stereo not given)?
MEKK2 mut-MEK5: 0.0; MEKK2wt PB1 HTS: 108.0; UBC13 polyUb: 8.5; Apaf1 inhib: -2.9; MEKK3 PB1 HTS: 147.0*; MEKK2wt confirm: 105.0; MEKK2mut confirm: 7.0; MEKK3-MEK5 inh: 106.0

What do the screens show for `CCOc1ccccc1NC(=O)NC1CCN(CC(=O)Nc2ccc3c(c2)OCCO3)CC1`?
MEKK2 mut-MEK5: -7.0; MEKK2wt PB1 HTS: 82.0; UBC13 polyUb: 0.9; Apaf1 inhib: 3.7; MEKK3 PB1 HTS: 75.0*[inhibitor]; MEKK2wt confirm: 101.0; MEKK2mut confirm: 4.0; MEKK3-MEK5 inh: 103.0

Results for CC(C)CN(C(=O)COC(=O)C12CC3CC(CC(O)(C3)C1)C2)C1CCS(=O)(=O)C1 (stereo not given) ?
MEKK2 mut-MEK5: -17.0; MEKK2wt PB1 HTS: 0.0*[inhibitor]; UBC13 polyUb: 1.2; Apaf1 inhib: 6.2; MEKK3 PB1 HTS: 0.0*[inhibitor]; MEKK2wt confirm: 101.0; MEKK2mut confirm: -6.0; MEKK3-MEK5 inh: 100.0

Results for Cc1cccc(N2C(=O)c3cccc(Oc4ccc(Cl)cc4)c3C2=O)c1 ?
MEKK2 mut-MEK5: 0.0; MEKK2wt PB1 HTS: 104.0; UBC13 polyUb: 4.5; Apaf1 inhib: 15.7; MEKK3 PB1 HTS: 130.0*; MEKK2wt confirm: 99.0; MEKK2mut confirm: -4.0; MEKK3-MEK5 inh: 104.0

How did COc1ccc(-n2c(N)c(-c3nc4ccccc4n3C)sc2=S)cc1 do in these assays?
MEKK2 mut-MEK5: -13.0; MEKK2wt PB1 HTS: 82.0; UBC13 polyUb: -21.1; Apaf1 inhib: 7.6; MEKK3 PB1 HTS: 69.0*[inhibitor]; MEKK2wt confirm: 100.0; MEKK2mut confirm: -1.0; MEKK3-MEK5 inh: 100.0

Results for COc1ccc(N2C(=O)C3ON(C4SC(=S)N(C)C4(C)C)C(c4ccc([N+](=O)[O-])cc4)C3C2=O)cc1 (stereo not given) ?
MEKK2 mut-MEK5: 1.0; MEKK2wt PB1 HTS: 99.0; UBC13 polyUb: 0.4; Apaf1 inhib: 3.5; MEKK3 PB1 HTS: 104.0

What do the screens show for `Cc1[nH]n(-c2ccc(Br)cc2)c(=O)c1/C=N/NC(=O)c1ccccc1`?
MEKK2 mut-MEK5: 1.0; MEKK2wt PB1 HTS: 97.0; UBC13 polyUb: -29.2; Apaf1 inhib: 15.9; MEKK3 PB1 HTS: 97.0

Results for Cc1ccc(CNC(=O)C2CN(S(C)(=O)=O)c3cc(Cl)ccc3O2)cc1 (stereo not given) ?
MEKK2 mut-MEK5: -2.0; MEKK2wt PB1 HTS: 101.0; UBC13 polyUb: -6.6; Apaf1 inhib: 14.1; MEKK3 PB1 HTS: 100.0

How did COc1cccc(/C=N/NC(=O)C(=O)Nc2ccccc2OC(F)(F)C(F)F)c1 do in these assays?
MEKK2 mut-MEK5: 1.0; MEKK2wt PB1 HTS: 111.0; UBC13 polyUb: -5.7; Apaf1 inhib: -7.4; MEKK3 PB1 HTS: 149.0*; MEKK2wt confirm: 104.0; MEKK2mut confirm: 7.0; MEKK3-MEK5 inh: 104.0

How did CCOc1ccc(-n2c(COc3ccccc3)nnc2SCC(N)=O)cc1 do in these assays?
MEKK2 mut-MEK5: 5.0; MEKK2wt PB1 HTS: 106.0; UBC13 polyUb: -1.6; Apaf1 inhib: 8.4; MEKK3 PB1 HTS: 122.0*; MEKK2wt confirm: 98.0; MEKK2mut confirm: -2.0; MEKK3-MEK5 inh: 103.0

How did O=C(c1ccco1)N1CCN(C(=O)C2CC(=O)N(c3ccccc3)C2)CC1 (stereo not given) do in these assays?
MEKK2 mut-MEK5: -1.0; MEKK2wt PB1 HTS: 106.0; UBC13 polyUb: -5.4; Apaf1 inhib: 1.4; MEKK3 PB1 HTS: 103.0

How did CCOC(=O)Cc1csc(NC(=O)c2ccc(OC)c(OC)c2)n1 do in these assays?
MEKK2 mut-MEK5: -42.0; MEKK2wt PB1 HTS: 0.0*[inhibitor]; UBC13 polyUb: 3.0; Apaf1 inhib: -0.5; MEKK3 PB1 HTS: 1.0*[inhibitor]; MEKK2wt confirm: 96.0; MEKK2mut confirm: 1.0; MEKK3-MEK5 inh: 99.0
